# Measured values as given in ChEMBL document CHEMBL1944509, “Methyl-monofluorination of ibuprofen selectively increases its inhibitory activity toward cyclooxygenase-1 leading to enhanced analgesic activity and reduced gastric damage in vivo” (Bioorg Med Chem Lett, 2011).
# The source made the active and inactive calls. The rule behind the calls is not given here.
# How the values were obtained:
# [1] = Drug level in ICR mouse brain at 5 mg/kg, iv after 0.5 hrs by HPLC/MS/MS analysis; type: ADME, organism-based; set-up: dose 5 mg/kg, route intravenous; conditions: read-out: Drug uptake
# [2] = Cmax in ICR mouse at 5 mg/kg, iv; type: ADME, organism-based; set-up: dose 5 mg/kg, route intravenous; conditions: in vivo
# In short: (§1)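 ICR mice given drug intravenously at 5 mg/kg or orally at 10 mg/kg. Parameters are taken from the plasma concentration–time profile: AUC(0–t), AUC(0–∞), MRT, Cmax and bioavailability.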
# [3] = Drug level in ICR mouse brain at 5 mg/kg, iv after 2 hrs by HPLC/MS/MS analysis; type: ADME, organism-based; set-up: dose 5 mg/kg, route intravenous; conditions: read-out: Drug uptake
# [4] = Tmax in ICR mouse at 5 mg/kg, iv; type: ADME, organism-based; set-up: dose 5 mg/kg, route intravenous; conditions: in vivo
# [5] = Cmax in ICR mouse at 10 mg/kg, po; type: ADME, organism-based; set-up: dose 10 mg/kg, route oral; conditions: in vivo; in short: as §1
# [6] = Oral bioavailability ICR mouse at 10 mg/kg; type: ADME, organism-based; conditions: in vivo; in short: as §1
# [7] = Drug level in ICR mouse brain at 5 mg/kg, iv after 0.083 hrs by HPLC/MS/MS analysis; type: ADME, organism-based; set-up: dose 5 mg/kg, route intravenous; conditions: read-out: Drug uptake
# [8] = Plasma concentration in ICR mouse at 10 mg/kg, po after 8 hrs by HPLC/MS/MS analysis; type: ADME, organism-based; set-up: dose 10 mg/kg, route oral
# Nucleic Acid [9] = assay: Ratio of drug level in brain to plasma in ICR mouse at 5 mg/kg, iv after 0.25 hrs by HPLC/MS/MS analysis; type: ADME, organism-based; set-up: dose 5 mg/kg, route intravenous
# [10] = Plasma concentration in ICR mouse at 5 mg/kg, iv after 4 hrs by HPLC/MS/MS analysis; type: ADME, organism-based; set-up: dose 5 mg/kg, route intravenous
# Nucleic Acid [11] = assay: Ratio of drug level in brain to plasma in ICR mouse at 10 mg/kg, po after 1 hr by HPLC/MS/MS analysis; type: ADME, organism-based; set-up: dose 10 mg/kg, route oral
# [12] = AUC (0 to infinity) in ICR mouse at 10 mg/kg, po; type: ADME, organism-based; set-up: time infinity, dose 10 mg/kg, route oral; conditions: plasma; in short: as §1
# [13] = Plasma concentration in ICR mouse at 10 mg/kg, po after 0.5 hrs by HPLC/MS/MS analysis; type: ADME, organism-based; set-up: dose 10 mg/kg, route oral
# [14] = Plasma concentration in ICR mouse at 5 mg/kg, iv after 0.083 hrs by HPLC/MS/MS analysis; type: ADME, organism-based; set-up: dose 5 mg/kg, route intravenous
# [15] = Plasma concentration in ICR mouse at 10 mg/kg, po after 0.083 hrs by HPLC/MS/MS analysis; type: ADME, organism-based; set-up: dose 10 mg/kg, route oral
# [16] = Plasma concentration in ICR mouse at 10 mg/kg, po after 0.25 hrs by HPLC/MS/MS analysis; type: ADME, organism-based; set-up: dose 10 mg/kg, route oral
# Rattus norvegicus [17] = assay: Antiinflammatory activity in Wistar albino rat assessed as inhibition of carrageenan-induced paw edema at 30 mg/kg intragastrically administered 1 hr before carrageenan challenge measured after 1 to 24 hrs post carrageenan challenge by plethysmometer; type: functional, organism-based
# In short: (§2)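 Male Wistar albino rats, 140–160 g, eight per group, dosed i.g. as a suspension in 0.5% CMC; controls get 0.5% CMC only. 1 h later, 0.1 ml of 0.1% carrageenan in 0.9% NaCl is injected into the sub-plantar region of the right hind paw. Paw volume is read by plethysmometer hourly to 6 h and at 24 h. Inhibition (%) = (Vc − Vt)/Vc × 100 on mean volume increase; mean ± SEM.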
# [18] = Plasma concentration in ICR mouse at 5 mg/kg, iv after 6 hrs by HPLC/MS/MS analysis; type: ADME, organism-based; set-up: dose 5 mg/kg, route intravenous
# [19] = Drug level in ICR mouse brain at 10 mg/kg, po after 1 hr by HPLC/MS/MS analysis; type: ADME, organism-based; set-up: dose 10 mg/kg, route oral; conditions: read-out: Drug uptake
# [20] = Drug level in ICR mouse brain at 10 mg/kg, po after 4 hrs by HPLC/MS/MS analysis; type: ADME, organism-based; set-up: dose 10 mg/kg, route oral; conditions: read-out: Drug uptake
# [21] = Plasma concentration in ICR mouse at 10 mg/kg, po after 1 hr by HPLC/MS/MS analysis; type: ADME, organism-based; set-up: dose 10 mg/kg, route oral
# [22] = Drug level in ICR mouse brain at 10 mg/kg, po after 0.083 hrs by HPLC/MS/MS analysis; type: ADME, organism-based; set-up: dose 10 mg/kg, route oral; conditions: read-out: Drug uptake
# [23] = Plasma concentration in ICR mouse at 10 mg/kg, po after 2 hrs by HPLC/MS/MS analysis; type: ADME, organism-based; set-up: dose 10 mg/kg, route oral
# [24] = Plasma concentration in ICR mouse at 5 mg/kg, iv after 2 hrs by HPLC/MS/MS analysis; type: ADME, organism-based; set-up: dose 5 mg/kg, route intravenous
# Rattus norvegicus [25] = assay: Antiinflammatory activity in Wistar albino rat assessed as inhibition of carrageenan-induced paw edema at 33.6 mg/kg, ig administered 1 hr before carrageenan challenge measured after 1 to 24 hrs post carrageenan challenge by plethysmometer; type: functional, organism-based; in short: as §2
# [26] = Plasma concentration in ICR mouse at 10 mg/kg, po after 4 hrs by HPLC/MS/MS analysis; type: ADME, organism-based; set-up: dose 10 mg/kg, route oral
# Nucleic Acid [27] = assay: Ratio of drug level in brain to plasma in ICR mouse at 5 mg/kg, iv after 0.083 hrs by HPLC/MS/MS analysis; type: ADME, organism-based; set-up: dose 5 mg/kg, route intravenous
# [28] = Plasma concentration in ICR mouse at 5 mg/kg, iv after 8 hrs by HPLC/MS/MS analysis; type: ADME, organism-based; set-up: dose 5 mg/kg, route intravenous
# [29] = AUC (0 to t) in ICR mouse at 5 mg/kg, iv; type: ADME, organism-based; set-up: dose 5 mg/kg, route intravenous; conditions: plasma; in short: as §1
# [30] = Mean residence time (0 to infinity) in ICR mouse at 5 mg/kg, iv; type: ADME, organism-based; set-up: dose 5 mg/kg, route intravenous; conditions: in vivo; in short: as §1
# [31] = Plasma concentration in ICR mouse at 5 mg/kg, iv after 0.5 hrs by HPLC/MS/MS analysis; type: ADME, organism-based; set-up: dose 5 mg/kg, route intravenous
# [32] = AUC (0 to infinity) in ICR mouse at 5 mg/kg, iv; type: ADME, organism-based; set-up: time infinity, dose 5 mg/kg, route intravenous; conditions: plasma; in short: as §1
# [33] = Drug level in ICR mouse brain at 5 mg/kg, iv after 0.25 hrs by HPLC/MS/MS analysis; type: ADME, organism-based; set-up: dose 5 mg/kg, route intravenous; conditions: read-out: Drug uptake
# [34] = Mean residence time (0 to infinity) in ICR mouse at 10 mg/kg, po; type: ADME, organism-based; set-up: dose 10 mg/kg, route oral; conditions: in vivo; in short: as §1
# [35] = AUC (0 to t) in ICR mouse at 10 mg/kg, po; type: ADME, organism-based; set-up: dose 10 mg/kg, route oral; conditions: plasma; in short: as §1
# Nucleic Acid [36] = assay: Ratio of drug level in brain to plasma in ICR mouse at 5 mg/kg, iv after 0.5 hrs by HPLC/MS/MS analysis; type: ADME, organism-based; set-up: dose 5 mg/kg, route intravenous
# [37] = Drug level in ICR mouse brain at 5 mg/kg, iv after 1 hr by HPLC/MS/MS analysis; type: ADME, organism-based; set-up: dose 5 mg/kg, route intravenous; conditions: read-out: Drug uptake
# [38] = Tmax in ICR mouse at 10 mg/kg, po; type: ADME, organism-based; set-up: dose 10 mg/kg, route oral; conditions: in vivo
# [39] = Drug level in ICR mouse brain at 10 mg/kg, po after 0.25 hrs by HPLC/MS/MS analysis; type: ADME, organism-based; set-up: dose 10 mg/kg, route oral; conditions: read-out: Drug uptake
# Nucleic Acid [40] = assay: Ratio of drug level in brain to plasma in ICR mouse at 10 mg/kg, po after 0.5 hrs by HPLC/MS/MS analysis; type: ADME, organism-based; set-up: dose 10 mg/kg, route oral
# [41] = Drug level in ICR mouse brain at 10 mg/kg, po after 0.5 hrs by HPLC/MS/MS analysis; type: ADME, organism-based; set-up: dose 10 mg/kg, route oral; conditions: read-out: Drug uptake
# [42] = Plasma concentration in ICR mouse at 10 mg/kg, po after 6 hrs by HPLC/MS/MS analysis; type: ADME, organism-based; set-up: dose 10 mg/kg, route oral
# Nucleic Acid [43] = assay: Ratio of drug level in brain to plasma in ICR mouse at 5 mg/kg, iv after 2 hrs by HPLC/MS/MS analysis; type: ADME, organism-based; set-up: dose 5 mg/kg, route intravenous
# [44] = Drug level in ICR mouse brain at 10 mg/kg, po after 2 hrs by HPLC/MS/MS analysis; type: ADME, organism-based; set-up: dose 10 mg/kg, route oral; conditions: read-out: Drug uptake
# [45] = Plasma concentration in ICR mouse at 5 mg/kg, iv after 0.25 hrs by HPLC/MS/MS analysis; type: ADME, organism-based; set-up: dose 5 mg/kg, route intravenous
smiles,measurement,setting,value
CC(C)Cc1ccc([C@H](C)C(=O)O)cc1 [DEXIBUPROFEN],concentration at 0.5 h,[1],613 ng/g
same,Cmax,[2],34600 ng/mL
same,concentration at 2 h,[3],123 ng/g
same,Tmax,[4],4.8 min
same,Cmax,[5],52100 ng/mL
same,bioavailability,[6],118%
same,concentration at 0.083 h,[7],1260 ng/g
same,concentration at 8 h,[8],336 ng/mL
same,BPR,Nucleic Acid [9],0.032 mL/g
same,concentration at 4 h,[10],927 ng/mL
same,BPR,Nucleic Acid [11],0.031 mL/g
same,AUC(0-inf),[12],81600 ng·h/mL
same,concentration at 0.5 h,[13],34400 ng/mL
same,concentration at 0.083 h,[14],34600 ng/mL
same,concentration at 0.083 h,[15],52100 ng/mL
same,concentration at 0.25 h,[16],33600 ng/mL
same,inhibition,Rattus norvegicus [17],Active
same,concentration at 6 h,[18],334 ng/mL
same,concentration at 1 h,[19],721 ng/g
same,concentration at 4 h,[20],127 ng/g
same,concentration at 1 h,[21],24000 ng/mL
same,concentration at 0.083 h,[22],1340 ng/g
same,concentration at 2 h,[23],15800 ng/mL
same,concentration at 2 h,[24],3930 ng/mL
same,inhibition,Rattus norvegicus [25],Active
same,concentration at 4 h,[26],5260 ng/mL
same,BPR,Nucleic Acid [27],0.037 mL/g
same,concentration at 8 h,[28],354 ng/mL
same,AUC(0-t),[29],33900 ng·h/mL
same,MRT inf,[30],76.8 min
same,concentration at 0.5 h,[31],19800 ng/mL
same,AUC(0-inf),[32],34500 ng·h/mL
same,concentration at 0.25 h,[33],598 ng/g
same,MRT inf,[34],101 min
same,AUC(0-t),[35],81100 ng·h/mL
same,BPR,Nucleic Acid [36],0.032 mL/g
same,concentration at 1 h,[37],251 ng/g
same,Tmax,[38],4.8 min
same,concentration at 0.25 h,[39],999 ng/g
same,BPR,Nucleic Acid [40],0.033 mL/g
same,concentration at 0.5 h,[41],1130 ng/g
same,concentration at 6 h,[42],1070 ng/mL
same,BPR,Nucleic Acid [43],0.031 mL/g
same,concentration at 2 h,[44],340 ng/g
same,concentration at 0.25 h,[45],19400 ng/mL
